According to ChEMBL document CHEMBL1144562, “Synthesis of a new class of 2-anilino substituted nicotinyl arylsulfonylhydrazides as potential anticancer and antibacterial agents” (2007):
≈ marks a conversion by molar mass, not a printed value.

Columns and labels:
[1] = system: SR; experiment: Antitumor activity against SR cells; assay type: functional; details: Homo sapiens
In short: (§1)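 Tested in the NCI 60-human-tumour-cell-line panel at five concentrations, in 10-fold dilutions from 10^-4 to 10^-8 M. Three parameters were taken from the dose-response data, each as log10 of the molar concentration: GI50 (50% net growth inhibition), TGI (total growth inhibition) and LC50 (50% net cell death).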

[2] = system: A549; experiment: Antitumor activity against A549 cells; assay type: functional; details: Homo sapiens
[3] = Antitumor activity against MALME 3M cells; assay type: functional; details: Homo sapiens
[4] = system: M14; experiment: Antitumor activity against M14 cells; assay type: functional; details: Homo sapiens
[5] = system: SK-MEL-28; experiment: Antitumor activity against SK-MEL-28 cells; assay type: functional; details: Homo sapiens
[6] = system: UACC-257; experiment: Antitumor activity against UACC257 cells; assay type: functional; details: Homo sapiens; in short: as §1
[7] = system: UACC-62; experiment: Antitumor activity against UACC62 cells; assay type: functional; details: Homo sapiens; in short: as §1
[8] = system: OVCAR-3; experiment: Antitumor activity against OVCAR-3 cells; assay type: functional; details: Homo sapiens
[9] = system: OVCAR-4; experiment: Antitumor activity against OVCAR4 cells; assay type: functional; details: Homo sapiens
[10] = system: OVCAR-8; experiment: Antitumor activity against OVCAR8 cells; assay type: functional; details: Homo sapiens
[11] = system: ACHN; experiment: Antitumor activity against ACHN cells; assay type: functional; details: Homo sapiens
[12] = system: RXF 393; experiment: Antitumor activity against RXF393 cells; assay type: functional; details: Homo sapiens
[13] = system: SN12C; experiment: Antitumor activity against SN12C cells; assay type: functional; details: Homo sapiens; in short: as §1
[14] = system: TK-10; experiment: Antitumor activity against TK10 cells; assay type: functional; details: Homo sapiens; in short: as §1
[15] = system: PC-3; experiment: Antitumor activity against PC3 cells; assay type: functional; details: Homo sapiens
[16] = system: DU-145; experiment: Antitumor activity against DU145 cells; assay type: functional; details: Homo sapiens
[17] = system: MDA-MB-435; experiment: Antitumor activity against MDA-MB-435 cells; assay type: functional; details: Homo sapiens
[18] = system: T47D; experiment: Antitumor activity against T47D cells; assay type: functional; details: Homo sapiens; in short: as §1
[19] = system: Staphylococcus epidermidis; experiment: Antibacterial activity against Staphylococcus epidermidis MTCC 435 after 18 hrs; assay type: functional; details: MTCC 435, 18 h
In short: (§2)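 Disc diffusion (Kirby–Bauer) on Mueller-Hinton agar inoculated with fresh bacteria at 1-5 × 10^4 cfu mL-1. Compounds were dissolved in DMF at a range of concentrations, and discs were placed in triplicate. Plates were incubated at 30 °C for 18 h. MIC was taken as the lowest concentration giving no visible bacterial growth on the plate.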

[20] = system: Bacillus subtilis; experiment: Antibacterial activity against Bacillus subtilis MTCC 441 after 18 hrs; assay type: functional; details: MTCC 441, 18 h; in short: as §2
[21] = system: Vibrio; experiment: Antibacterial activity against Vibrio species after 18 hrs; assay type: functional; in short: as §2
[22] = system: 786-0; experiment: Antitumor activity against 786-0 cells; assay type: functional; details: Homo sapiens
[23] = system: CCRF-CEM; experiment: Antitumor activity against CCRF-CEM cells; assay type: functional; details: Homo sapiens
[24] = Antitumor activity against HL60 (TB) cells; assay type: functional, HL-60(TB); details: Homo sapiens, HL-60
In short: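 NCI 60-cell-line in vitro screen (leukaemia subpanel). Compound tested at five 10-fold dilutions from 10^-4 to 10^-8 M. Dose-response parameters: GI50 (concentration giving 50% net growth inhibition), TGI (total growth inhibition) and LC50 (50% net cell death), each reported as log10 of molar concentration.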

[25] = system: K562; experiment: Antitumor activity against K562 cells; assay type: functional; details: Homo sapiens
[26] = system: HOP-62; experiment: Antitumor activity against HOP62 cells; assay type: functional; details: Homo sapiens
[27] = system: HOP-92; experiment: Antitumor activity against HOP92 cells; assay type: functional; details: Homo sapiens
[28] = system: NCI-H226; experiment: Antitumor activity against NCI-H226 cells; assay type: functional; details: Homo sapiens
[29] = Antitumor activity against NCI-H322 cells; assay type: functional; details: Homo sapiens
[30] = system: COLO 205; experiment: Antitumor activity against COLO205 cells; assay type: functional; details: Homo sapiens
[31] = system: HCC 2998; experiment: Antitumor activity against HCC2998 cells; assay type: functional; details: Homo sapiens
[32] = system: HCT-15; experiment: Antitumor activity against HCT15 cells; assay type: functional; details: Homo sapiens
[33] = system: HT-29; experiment: Antitumor activity against HT29 cells; assay type: functional; details: Homo sapiens
[34] = system: KM12; experiment: Antitumor activity against KM12 cells; assay type: functional; details: Homo sapiens
[35] = system: SW-620; experiment: Antitumor activity against SW620 cells; assay type: functional; details: Homo sapiens; in short: as §1
[36] = system: SF-268; experiment: Antitumor activity against SF268 cells; assay type: functional; details: Homo sapiens
[37] = system: SF-539; experiment: Antitumor activity against SF539 cells; assay type: functional; details: Homo sapiens
[38] = system: SNB-19; experiment: Antitumor activity against SNB19 cells; assay type: functional; details: Homo sapiens; in short: as §1
[39] = system: SNB-75; experiment: Antitumor activity against SNB75 cells; assay type: functional; details: Homo sapiens; in short: as §1
[40] = system: U-251; experiment: Antitumor activity against U251 cells; assay type: functional; details: Homo sapiens; in short: as §1
[41] = read-out: Log LC50 (the source's name) (converted)

SMILES: O=C(NNS(=O)(=O)c1ccc(F)cc1)c1cccnc1Nc1ccc(Cl)cc1Cl
- GI50 [1]: 22.9 µM
- LC50 [1]: > 100 µM
- TGI ([1]; read-out: Log TGI (converted)): 67.6 µM
- GI50 [2]: 17.4 µM
- LC50 [2]: 97.7 µM
- TGI ([2]; read-out: Log TGI (converted)): 40.7 µM
- GI50 [3]: 34.7 µM
- CC50 [3, 41]: > 100 µM
- TGI ([3]; read-out: Log TGI (converted)): > 100 µM
- GI50 [4]: 46.8 µM
- LC50 [4]: > 100 µM
- TGI ([4]; read-out: Log TGI (converted)): > 100 µM
- GI50 [5]: 89.1 µM
- LC50 [5]: > 100 µM
- TGI ([5]; read-out: Log TGI (converted)): > 100 µM
- GI50 [6]: 11.7 µM
- LC50 [6]: > 100 µM
- TGI ([6]; read-out: Log TGI (converted)): 52.5 µM
- GI50 [7]: 45.7 µM
- LC50 [7]: > 100 µM
- TGI ([7]; read-out: Log TGI (converted)): > 100 µM
- GI50 [8]: 29.5 µM
- CC50 [8, 41]: > 100 µM
- TGI ([8]; read-out: Log TGI (converted)): 95.5 µM
- GI50 [9]: 38 µM
- LC50 (lethal concentration, 50%) [9]: > 100 µM
- TGI ([9]; read-out: Log TGI (converted)): > 100 µM
- GI50 [10]: 26.9 µM
- CC50 [10, 41]: > 100 µM
- TGI ([10]; read-out: Log TGI (converted)): > 100 µM
- GI50 [11]: 45.7 µM
- LC50 [11]: > 100 µM
- TGI ([11]; read-out: Log TGI (converted)): > 100 µM
- GI50 [12]: 11.5 µM
- LC50 [12]: 66.1 µM
- TGI ([12]; read-out: Log TGI (converted)): 27.5 µM
- GI50 [13]: 17.8 µM
- LC50 [13]: 57.5 µM
- TGI ([13]; read-out: Log TGI (converted)): 31.6 µM
- GI50 [14]: 33.9 µM
- LC50 [14]: > 100 µM
- TGI ([14]; read-out: Log TGI (converted)): > 100 µM
- GI50 [15]: 14.8 µM
- LC50 [15]: 69.2 µM
- TGI ([15]; read-out: Log TGI (converted)): 32.4 µM
- GI50 [16]: 22.9 µM
- LC50 [16]: > 100 µM
- TGI ([16]; read-out: Log TGI (converted)): 55 µM
- GI50 [17]: 85.1 µM
- LC50 [17]: > 100 µM
- TGI ([17]; read-out: Log TGI (converted)): > 100 µM
- GI50 [18]: 18.6 µM
- CC50 [18, 41]: > 100 µM
- TGI ([18]; read-out: Log TGI (converted)): > 97.7 µM
- MIC [19]: 21 µg/mL (≈ 46.1 µM)
- MIC [20]: 9 µg/mL (≈ 19.8 µM)
- MIC [21]: 20 µg/mL (≈ 43.9 µM)
- GI50 [22]: 22.9 µM
- LC50 (lethal concentration, 50%) [22]: > 100 µM
- TGI ([22]; read-out: Log TGI (converted)): 53.7 µM
- LC50 [23]: > 100 µM
- TGI ([23]; read-out: Log TGI (converted)): > 100 µM
- GI50 ([23]; read-out: pGI50 (converted)): 20.9 µM
- GI50 [24]: 25.1 µM
- LC50 [24]: > 100 µM
- TGI ([24]; read-out: Log TGI (converted)): 61.7 µM
- GI50 [25]: 20 µM
- LC50 [25]: > 100 µM
- TGI ([25]; read-out: Log TGI (converted)): 83.2 µM
- GI50 [26]: 30.9 µM
- CC50 [26, 41]: > 100 µM
- TGI ([26]; read-out: Log TGI (converted)): 85.1 µM
- GI50 [27]: 15.5 µM
- CC50 [27, 41]: 85.1 µM
- TGI ([27]; read-out: Log TGI (converted)): 36.3 µM
- GI50 [28]: 29.5 µM
- CC50 [28, 41]: > 100 µM
- TGI ([28]; read-out: Log TGI (converted)): 97.7 µM
- GI50 [29]: 30.9 µM
- CC50 [29, 41]: > 100 µM
- TGI ([29]; read-out: Log TGI (converted)): > 100 µM
- GI50 [30]: 16.2 µM
- LC50 [30]: > 100 µM
- TGI ([30]; read-out: Log TGI (converted)): 51.3 µM
- GI50 [31]: 30.2 µM
- LC50 [31]: > 100 µM
- TGI ([31]; read-out: Log TGI (converted)): > 100 µM
- GI50 [32]: 26.9 µM
- LC50 [32]: > 100 µM
- TGI ([32]; read-out: Log TGI (converted)): > 83.2 µM
- GI50 [33]: 21.9 µM
- LC50 [33]: > 100 µM
- TGI ([33]; read-out: Log TGI (converted)): 57.5 µM
- GI50 [34]: 22.9 µM
- CC50 [34, 41]: > 100 µM
- TGI ([34]; read-out: Log TGI (converted)): 49 µM
- GI50 [35]: 28.8 µM
- CC50 [35, 41]: > 100 µM
- TGI ([35]; read-out: Log TGI (converted)): > 100 µM
- GI50 [36]: 45.7 µM
- LC50 [36]: > 100 µM
- TGI ([36]; read-out: Log TGI (converted)): > 100 µM
- GI50 [37]: 26.3 µM
- LC50 [37]: > 100 µM
- TGI ([37]; read-out: Log TGI (converted)): 74.1 µM
- GI50 [38]: 29.5 µM
- CC50 [38, 41]: > 100 µM
- TGI ([38]; read-out: Log TGI (converted)): > 100 µM
- GI50 [39]: 25.7 µM
- CC50 [39, 41]: > 100 µM
- TGI ([39]; read-out: Log TGI (converted)): > 100 µM
- GI50 [40]: 28.8 µM
- LC50 [40]: > 100 µM
- TGI ([40]; read-out: Log TGI (converted)): > 100 µM
